Compounds with a hit are over-represented: about 2% of the library has one in this group of screens.
PvdQ inh = blocks Pseudomonas aeruginosa PvdQ acylase activity | purified PvdQ acylase, fluorescence plate reader | inhibition, % at 10 µM | AID 488965 | 340,000 compounds, 0.063% hits; in the data active means inhibition above about 30%, passing the limit was not always enough
IMP-1 inh = inhibitors of Pseudomonas aeruginosa IMP-1 metallo-beta-lactamase; purified IMP-1, nitrocefin hydrolysis, epi-absorbance fluorescence; inhibition, % at 5.6 µM; 290,000 compounds, 0.45% hits; AID 1556;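 active means inhibition above the mean plus 3 SD of all compounds in the same screening run, cut at about 4.5% in these data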
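Material – recombinant IMP-1 enzyme, purified · Amount – IMP-1 0.2 nM before substrate addition · Medium – HEPES buffer pH 7.1 with ZnSO4 and Brij 35 · Timing – 25 °C, 15 min preincubation, 25 min reaction · Measured by – plate fluorescence quenching by hydrolysis product, ex 480/em 530 nm · Read-out – percent enzyme inhibition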
PLC-gamma1 inh = PLC-gamma1 (human) inhibition, primary screen; P19174; purified PLC-gamma1, fluorogenic substrate, fluorescence; inhibition, % at 12.2 µM; 370,000 compounds, 0.84% hits; in the data active means inhibition above about 9.5%
VIM-2 inhibitor = blocks Pseudomonas aeruginosa VIM-2 metallo-beta-lactamase | 290,000 compounds, 0.89% hits | inhibition, % at 5.6 µM | purified VIM-2, nitrocefin hydrolysis, epi-absorbance fluorescence;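 active means inhibition above the mean of all tested compounds plus 3 SD, cutoff set per screening run, cut at about 7.5% in these data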;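 further: red hydrolysis product quenches plate fluorescence so inhibitors raise well fluorescence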
PLCb3 inh = blocks human PLC-beta3 enzyme activity. Purified PLC-beta3, fluorogenic substrate, fluorescence. inhibition, % at 12.2 µM. Q01970. 370,000 compounds, 0.18% hits. AID 720704
PLCg1 ctr = counter-screen for PLC-beta3 inhibitors: inhibitors of human PLC-gamma1 | shares compounds with PLC-gamma1 inh | purified PLC-gamma1, fluorogenic substrate, fluorescence | inhibition, % at 12.3 µM | 3,300 compounds, 3.1% hits | AID 743258; in the data active means inhibition above about 9.5%
PLCb3 confirm = confirmation of human PLC-beta3 inhibitors. shares compounds with PLC-gamma1 inh. purified PLC-beta3, fluorogenic substrate fluorescence. inhibition, % at 12.3 µM. 3,300 compounds, 1% hits
Each line names hits and unclear results; the compound was inactive in the other large screens (follow-up assays come after a bar, where shown). Unless noted, no stated cut-off is given here; in the data, active means inhibition above about 11%; inactive means the rest.

Cc1ccc(NCc2nnc(SCC(=O)O)n2-c2ccc(C)cc2)cc1	none
CC1(Cc2ccccc2OC(F)(F)F)C(=O)Nc2ccc(OC(F)(F)F)cc21 (stereo unspecified)	none (no result: PvdQ inh, IMP-1 inh, VIM-2 inhibitor)
Cc1ccc(NC(=O)c2ccc(=O)n(CC(=O)Nc3c(C)cc(C)cc3C)n2)cc1	none
COc1ccc(S(=O)(=O)N2CCCCC2)cc1C(=O)N1CCCC1	PLC-gamma1 inh 12 | PLCg1 ctr inactive | PLCb3 confirm inactive
CC(C)NC(=O)C1(C)CCCN1Cc1ccccc1C#N (stereo unspecified)	PLC-gamma1 inh 11 (no result: PvdQ inh, IMP-1 inh, VIM-2 inhibitor) | PLCg1 ctr inactive | PLCb3 confirm inactive
Cc1ccc(NC(=O)OC2CC3CC2[C@H]2CCCCN2[C@H]3Cc2ccccc2)cc1 (stereo partly specified)	none (no result: PvdQ inh, IMP-1 inh, VIM-2 inhibitor)
CCO[C@H]1OC(C(=O)N2CCN(Cc3ccc4c(c3)OCO4)CC2)=C[C@@H](c2csc3ccccc23)[C@@H]1CCCO	PLCb3 inh 11 | PLCg1 ctr inactive | PLCb3 confirm inactive
CN(C)C(=O)c1cn(-c2ccccc2)nc1-c1cc2ccccc2o1	none
C=C1CC2C=C(NC(C)=O)CC(C1)C2 (stereo unspecified)	PLC-gamma1 inh 12 | PLCg1 ctr inactive | PLCb3 confirm inactive
CCOc1c(Cl)cc(CNCC(O)c2ccccc2)cc1OC (stereo unspecified)	PLC-gamma1 inh 11 | PLCg1 ctr inactive | PLCb3 confirm inactive
O=C(N/N=C/c1ccc(OC(=O)c2ccccc2)cc1)c1cccc(O)c1	PLC-gamma1 inh 13, PLCb3 inh 18 | PLCg1 ctr 11 | PLCb3 confirm 15
c1ccc(-c2ccc(C3=Nn4c(nnc4-c4ccccn4)SC3)cc2)cc1	none (no result: PvdQ inh, IMP-1 inh, VIM-2 inhibitor)
O=C(Nc1ccncc1)c1cccc(S(=O)(=O)N2CCCC2)c1	PLC-gamma1 inh 10 | PLCg1 ctr inactive | PLCb3 confirm inactive
COc1cccc(CNc2nc(NCC3CC3)nc3ccsc23)c1OC	PLC-gamma1 inh 10.0 (no result: PvdQ inh, IMP-1 inh, VIM-2 inhibitor) | PLCg1 ctr inactive | PLCb3 confirm inactive
CCN1Cc2nnn(Cc3ccccc3)c2-c2cc(N3CCCC3)ccc2S1(=O)=O	none (no result: PvdQ inh, IMP-1 inh, VIM-2 inhibitor)
COc1cc(C(=O)NCC2(N(C)C)CCCCC2)ccc1OCc1ccccc1	PLC-gamma1 inh 13 | PLCg1 ctr inactive | PLCb3 confirm inactive
Cc1cc(=O)oc2cc(NC(=O)C(C)Oc3ccc(F)cc3)ccc12 (stereo unspecified)	none (no result: IMP-1 inh, VIM-2 inhibitor)
COc1ccccc1CCn1cnc(-c2ccc(OC)c(OC)c2)c1CC(C)C	none (no result: PvdQ inh, IMP-1 inh, VIM-2 inhibitor)
CCCCCn1c(SCC(=O)CC(=O)OCC)nc2cc(C(=O)N3CCC(C(N)=O)CC3)ccc2c1=O	none
Cc1cc(OCC(=O)OCC(=O)NCc2ccc3c(c2)OCO3)ccc1Cl	PLC-gamma1 inh 10.1 (no result: IMP-1 inh, VIM-2 inhibitor) | PLCg1 ctr inactive | PLCb3 confirm inactive
COC(=O)C1=C(C)N(Cc2ccc(C(F)(F)F)cc2)C(=NCc2ccc3c(c2)OCO3)NC1c1ccccc1C(F)(F)F (stereo unspecified)	none (no result: PvdQ inh, IMP-1 inh, VIM-2 inhibitor)
CCN(CC)C(=O)c1sc(NC(=O)c2ccc(C)c([N+](=O)[O-])c2)c(C#N)c1C	PLC-gamma1 inh 11 | PLCg1 ctr inactive | PLCb3 confirm inactive
CCOC(=O)C1(Cc2cccc(Cl)c2)CCCN(C(=O)c2cc(C)n(C)n2)C1 (stereo unspecified)	PLC-gamma1 inh 10 | PLCg1 ctr inactive | PLCb3 confirm inactive
COc1cc(/C=N/Nc2nn3cnnc3c3ccccc23)ccc1O	none
C=C(C)C(=O)Nc1cccc(C2=NOC3(C2)C[C@@H](C(N)=O)N(C(=O)c2cc([N+](=O)[O-])cc([N+](=O)[O-])c2C)C3)c1 (stereo partly specified)	PLC-gamma1 inh 10 (no result: IMP-1 inh, VIM-2 inhibitor) | PLCg1 ctr inactive | PLCb3 confirm inactive
COc1cc(=O)oc(C=O)c1C	none (no result: PvdQ inh, IMP-1 inh, VIM-2 inhibitor)
Cc1ccccc1Cn1cc(COC(=O)N(C)Cc2ccccc2)nn1	none (no result: PvdQ inh, IMP-1 inh, VIM-2 inhibitor)
COc1ccc(C(=S)N2CCNCC2)cc1	none
CCOC(=O)CNC(=O)C1(NC(=O)CNC(=O)OCc2ccccc2)CCCC1	PLC-gamma1 inh 10 (no result: IMP-1 inh, VIM-2 inhibitor) | PLCg1 ctr inactive | PLCb3 confirm inactive
CC1Cc2nc(SCC(=O)NCC3CCCO3)n(Cc3ccccc3)c(=O)c2S1 (stereo unspecified)	PLC-gamma1 inh 9.6 | PLCg1 ctr inactive | PLCb3 confirm inactive
N#Cc1ccc(/C=C2\CC3(OC(=O)c4ccc(Cl)cc4)CCCN2C3)cc1 (stereo unspecified)	none (no result: PvdQ inh, IMP-1 inh, VIM-2 inhibitor)
C#CCOCCOCCOCCNc1nc(N2CCN(C(=O)[C@H](CCCN=C(N)N)n3cc(C(N)[C@@H](C)CC)nn3)CC2)nc(N2CCN(C(=O)[C@H](CC(N)=O)n3cc([C@@H](N)C(C)C)nn3)CC2)n1 (stereo partly specified)	PLCb3 inh 14 (no result: IMP-1 inh, VIM-2 inhibitor) | PLCg1 ctr inactive | PLCb3 confirm inactive
CCC(C)NCCCCOc1ccc(Cl)cc1C (stereo unspecified)	PLC-gamma1 inh 12 | PLCg1 ctr inactive | PLCb3 confirm inactive
CNc1c(C(=O)O)ccc2c1C(=O)c1ccccc1C2=O	none
NS(=O)(=O)c1ccccc1	PLC-gamma1 inh 15, PLCb3 inh 11 | PLCg1 ctr inactive | PLCb3 confirm inactive
Nn1c(SCc2cn3ccccc3n2)nnc1-c1ccncc1	none
Cc1ccnc(NC(=O)C23CC4CC(CC(C4)C2)C3)c1	PLCb3 inh 11 | PLCg1 ctr inactive | PLCb3 confirm inactive
ONC(=Nc1ccc(Cl)cc1)c1ccccc1	PLCb3 inh 12 | PLCg1 ctr inactive | PLCb3 confirm 12
Fc1cc(F)cc(NC(=S)NN2CCOCC2)c1	PLC-gamma1 inh 11 | PLCg1 ctr inactive | PLCb3 confirm inactive
O=C(c1ccccc1)c1ccc(OCC(O)CNCc2ccc(Cl)cc2)cc1 (stereo unspecified)	PLC-gamma1 inh 12 | PLCg1 ctr inactive | PLCb3 confirm inactive
COC(=O)CCC(=O)N1CCC(CCC(=O)NCc2ccc(F)cc2)CC1	PLC-gamma1 inh 13 | PLCg1 ctr inactive | PLCb3 confirm inactive
CC(C)Cc1nc2sc3c(SCC(N)=O)ncnc3c2c2c1CCC2	none
O=C(C[n+]1ccccc1)N/N=C/c1ccco1	PLC-gamma1 inh 9.5 | PLCg1 ctr inactive | PLCb3 confirm inactive
Cc1cc(N2CCCCC2)nc(SCc2ccc(C#N)cc2)n1	PLC-gamma1 inh 11 | PLCg1 ctr inactive | PLCb3 confirm inactive
CC(=O)Nc1ccc(S(=O)(=O)NCC2CCN(C(=O)C(=O)c3cccs3)CC2)cc1	none (no result: PvdQ inh, IMP-1 inh, VIM-2 inhibitor)
C=C(C)C(=O)Nc1cccc(C2=NOC3(C2)C[C@@H](C(N)=O)N(C(=O)/C=C/CC)C3)c1 (stereo partly specified)	none (no result: IMP-1 inh, VIM-2 inhibitor)
CC(CNC(=O)c1cc(Cl)ccc1[N+](=O)[O-])NC(=O)c1cc(Cl)ccc1[N+](=O)[O-] (stereo unspecified)	PLC-gamma1 inh 10.7 | PLCg1 ctr inactive | PLCb3 confirm inactive
CCOC(=O)C1=C(C(=O)OCC)C2N(Cc3ccc(C#N)cc3)c3ccccc3[C@@]23C[C@@H](C(=O)OC)N(S(=O)(=O)c2c(C)noc2C)C3=N1 (stereo partly specified)	none (no result: PvdQ inh, IMP-1 inh, VIM-2 inhibitor)
CN(C(=O)CCS(=O)(=O)c1ccc2c(c1)oc(=O)n2C)C1CCCCC1	PLC-gamma1 inh 13.6 | PLCg1 ctr inactive | PLCb3 confirm inactive
